Data taken from PMC5625158 (Pharmacology Research & Perspectives, 2017).

What was measured:
liver and lung fibrosis = conditions: ref Henderson et al. 2013; cited from earlier work
obese ZSF1 rats [1] = test: Renal function in obese ZSF1 rat diabetic nephropathy model; format: in vivo; conditions: for Urinary protein/creatinine ratio (UPCR): 28 weeks
obese ZSF1 rats [2] = test: Kidney histology in ZSF1 rats; format: in vivo, rat
How it was run: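 At study end, both kidneys were formalin-fixed, paraffin-embedded and stained with H&E, PAS and Masson's trichrome for light microscopy. Tubular, interstitial, vascular and glomerular changes were graded 0–5 (normal to severe). Collagen deposition was graded 0–5 by blue-stained area size and intensity. Group sizes were n = 8 lean and n = 12 per obese group, with 28 weeks of diet dosing.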

obese ZSF1 rats [3] = test: Kidney collagen I and III protein by immunohistochemistry in ZSF1 rats; format: in vivo, rat; conditions: 400 mg/kg/day, versus obese vehicle
How it was run: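 Kidneys were taken at study end, formalin-fixed and paraffin-embedded, then deparaffinized and rehydrated. Sections were stained with rabbit polyclonal anti-collagen I (2 ug/mL) or anti-collagen III (3 ug/mL), developed with an HRP-polymer kit and counterstained with hematoxylin. Whole slides were scanned at 20x, and positive stain area was quantified by a colour-deconvolution algorithm. Dosing was in diet for 28 weeks.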

obese ZSF1 rats [4] = test: Kidney fibrosis marker gene expression by RT-PCR in ZSF1 rats; format: in vivo, rat; conditions: dose not given
How it was run: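 Kidney cortex was snap-frozen, homogenized in TRIzol and column-purified for RNA. A 2 µg RNA sample was reverse-transcribed, and rat TaqMan probes were used for qPCR. Ct values were normalized to the geomean of POLR2A and B2M and quantified by the 2^-ΔΔCT method relative to the obese vehicle group. Treatment was in diet for 28 weeks (n = 12 per obese group).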

[5] = test system: Human primary kidney fibroblasts (HPKF); test: Kidney fibroblast fibrosis assay; format: cell-based
How it was run: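 Primary human kidney fibroblasts were grown on collagen I-coated plates at 37°C in 5% CO2 and serum-starved overnight. They were then given various concentrations of test compound for 24 h. In TGF-β arms, compound was added 1 h before recombinant human TGF-β1 (5 ng/mL final, 24 h). Marker mRNA was measured by RNA extraction, reverse transcription and real-time PCR.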

[6] = test system: men with hormone‐refractory prostate cancer and bone metastases; conditions: ref Rosenthal et al. 2010; cited from earlier work
human podocytes = test: Podocyte cell viability; format: cell-based; conditions: 48 h treatment, unpublished data
αvβ3 = αvβ3 (Homo sapiens, UniProt P05106+P06756); conditions: ref Hutchinson et al. 2003; cited from earlier work
[7] = test system: α1β1, α2β1, α3β1, α4β1, α6β1, α9β1, α10β1, α11β1, and αIIbβ3 integrins; test: Thermal shift assay; format: binding, Human; conditions: Twenty μM MK‐0429
How it was run: (§1)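 Differential scanning fluorimetry was run on a real-time PCR instrument. Recombinant integrins (the α1β1–αIIbβ3 panel was recombinant human) were reconstituted in assay buffer with Sypro orange, and test compound was added at 20 µM. ΔTm was calculated against a DMSO control. Runs were in triplicate across three independent experiments.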

[8] = test system: osteoplastic bone resorption; conditions: ref Hutchinson et al. 2003; cited from earlier work
platelet aggregation = conditions: ref Hutchinson et al. 2003; cited from earlier work
[9] = test system: postmenopausal women with osteoporosis; conditions: cited from earlier work
[10] = Body weight, food and water intake in ZSF1 rats; format: in vivo, rat; conditions: data not shown
How it was run: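 Male obese ZSF1 rats received the test compound in a medicated chow diet from 16 weeks of age for 28 weeks. Before each collection they were acclimated for at least 3 days to single housing in metabolic cages. Body weight and food and water consumption were recorded at every urine and blood collection, at weeks −2, 1, 2, 4, 6, 8, 12, 16, 21, 24 and 28.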

αvβx integrins = test: Thermal shift assay, αvβx integrins; format: binding; conditions: Fig. S1B
How it was run: as §1

Sequence of αvβ3 (P06756 31-992 limits assumed): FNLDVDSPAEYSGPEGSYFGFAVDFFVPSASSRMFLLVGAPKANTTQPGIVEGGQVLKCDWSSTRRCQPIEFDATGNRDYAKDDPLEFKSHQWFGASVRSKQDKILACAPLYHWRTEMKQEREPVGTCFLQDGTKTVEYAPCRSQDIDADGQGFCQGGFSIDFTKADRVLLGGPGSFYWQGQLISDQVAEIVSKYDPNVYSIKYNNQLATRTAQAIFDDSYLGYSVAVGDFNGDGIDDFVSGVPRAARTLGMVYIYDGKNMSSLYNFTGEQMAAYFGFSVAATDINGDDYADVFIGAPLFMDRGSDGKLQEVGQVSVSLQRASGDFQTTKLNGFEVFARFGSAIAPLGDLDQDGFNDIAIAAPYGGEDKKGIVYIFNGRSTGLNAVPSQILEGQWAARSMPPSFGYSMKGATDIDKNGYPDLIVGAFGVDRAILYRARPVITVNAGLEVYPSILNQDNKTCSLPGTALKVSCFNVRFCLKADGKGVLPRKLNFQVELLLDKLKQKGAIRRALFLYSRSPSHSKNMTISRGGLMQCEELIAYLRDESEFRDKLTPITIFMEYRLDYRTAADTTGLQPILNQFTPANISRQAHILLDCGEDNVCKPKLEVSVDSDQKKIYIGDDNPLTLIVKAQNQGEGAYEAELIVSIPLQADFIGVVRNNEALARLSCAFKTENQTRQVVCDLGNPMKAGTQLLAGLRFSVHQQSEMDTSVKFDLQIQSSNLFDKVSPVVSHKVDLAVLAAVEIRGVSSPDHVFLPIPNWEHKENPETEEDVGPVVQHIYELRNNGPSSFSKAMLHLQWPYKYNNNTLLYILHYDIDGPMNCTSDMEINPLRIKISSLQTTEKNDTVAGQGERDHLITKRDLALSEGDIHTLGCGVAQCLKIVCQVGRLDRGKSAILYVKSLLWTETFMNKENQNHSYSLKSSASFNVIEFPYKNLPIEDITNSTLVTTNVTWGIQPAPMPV
Sequence of αvβ3 (P05106 27-718 limits assumed): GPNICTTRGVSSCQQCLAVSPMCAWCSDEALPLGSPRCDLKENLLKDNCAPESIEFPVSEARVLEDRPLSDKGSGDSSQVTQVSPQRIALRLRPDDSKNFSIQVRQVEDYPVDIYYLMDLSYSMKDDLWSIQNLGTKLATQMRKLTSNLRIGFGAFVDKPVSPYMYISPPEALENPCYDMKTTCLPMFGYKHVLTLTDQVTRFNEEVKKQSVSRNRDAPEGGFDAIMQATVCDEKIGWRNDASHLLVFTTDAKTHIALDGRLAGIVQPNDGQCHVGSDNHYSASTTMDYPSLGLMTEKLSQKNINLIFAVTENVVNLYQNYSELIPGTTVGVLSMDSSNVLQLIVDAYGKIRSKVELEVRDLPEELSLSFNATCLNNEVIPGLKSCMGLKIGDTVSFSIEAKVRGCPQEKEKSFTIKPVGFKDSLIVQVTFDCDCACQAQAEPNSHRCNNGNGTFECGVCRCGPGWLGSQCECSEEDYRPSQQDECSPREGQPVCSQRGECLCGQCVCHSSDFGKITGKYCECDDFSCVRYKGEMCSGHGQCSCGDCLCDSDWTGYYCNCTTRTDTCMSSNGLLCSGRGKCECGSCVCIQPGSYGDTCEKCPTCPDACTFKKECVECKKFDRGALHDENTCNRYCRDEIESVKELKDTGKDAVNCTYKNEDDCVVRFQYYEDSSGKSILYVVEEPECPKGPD

## CC(C)(C)c1cc(Br)cc([C@H](CC(=O)O)NC(=O)CNC(=O)c2cc(O)cc(NC3=NCC(O)CN3)c2)c1 (some centres unmarked) [CWHM12]
Liver and lung fibrosis
  Liver and lung fibrosis: attenuated

## CCOC(=O)[C@H](CCc1ccccc1)N[C@@H](C)C(=O)N1CCC[C@H]1C(=O)O [Enalapril, enalapril]
Obese ZSF1 rats [1]; 10 mg/kg/day in diet
  Urinary protein/creatinine ratio (UPCR): significantly decreased
Obese ZSF1 rats [1]; enalapril 10 mg/kg/day in diet
  Glomerular filtration rate (GFR): improvement
Obese ZSF1 rats [2]; 10 mg/kg/day, 28 weeks, versus obese vehicle
  Kidney fibrosis score (Masson's trichrome): significantly decreased

## COc1ccc([C@H](CC(=O)O)N2CCN(CCCc3ccc4c(n3)NCCC4)C2=O)cn1 [MK‐0429]
Obese ZSF1 rats [3]
  Decrease of Type I collagen positive stain (% of area), kidney IHC: significantly decreased
  Decrease of Type III collagen positive stain (% of area), kidney IHC: significantly decreased
Obese ZSF1 rats [4]
  αSMA mRNA expression, kidney: significantly decreased
Obese ZSF1 rats [1]; 400 mg/kg/day in diet
  Urinary protein/creatinine ratio (UPCR): significantly later onset in its effects to reduce
[5]; HPKF ± TGF‐β
  Expression of Collagen type I alpha‐1 chain (Col IA1): partially inhibited
  Expression of connective tissue growth factor (CTGF): strongly suppressed
  Expression of α‐smooth muscle actin (αSMA): partially inhibited
[5]; read-out: Inhibition of PAI‐1 gene expression IC50, HPKF, absence of TGF‐β, 24 h
  IC50: 56.5 nM
[6]
  Bone turnover: significantly reduced
Human podocytes
  Effect on cell viability: without affecting cell viability
Obese ZSF1 rats [2]; 0–5 scale, data not shown
  Glomerular injury score: no significant effect
  Tubular injury score: no significant effect
αvβ3
  αvβ3 ligand binding: inhibits
[7]
  Binding to other integrins (thermal shift assay): does not bind and No
[8]
  Osteoplastic bone resorption: inhibits
Platelet aggregation
  Activity in platelet aggregation assay: inactive
[9]; phase II, postmenopausal women with osteoporosis, ref Murphy et al. 2005
  Bone mineral density at spine and hip (multiple endpoints): improvement
[9]; ref Hutchinson et al. 2003, Coleman et al. 2004, Murphy et al. 2005, Rosenthal et al. 2010
  Tolerability in Phase II trials: well tolerated
[10]
  Body weight: no significant effects
  Food intake: no significant effects
  Water intake: no significant effects
αvβx integrins
  Shift of melting temperatures of αvβx integrins: dramatic shift
